From publication PMC4216218 (Journal of Medicinal Chemistry, 2014)
Values joined by “and” are separate entries in the source; they are usually repeats but may differ in a detail not shown here. Equal entries are not always repeated.

What was measured:
DEGR-factor XIa = DEGR-factor XIa (Homo sapiens, UniProt P03951); assay: Fluorescence-based binding affinity, dansyl fluorescence; conditions: saturating ligand, λEX 345 nm
DEGR-FXIa = DEGR-FXIa (Homo sapiens, UniProt P03951); assay: Salt dependence of affinity of DEGR-FXIa; format: binding
DEGR-FXIa, sequence (P03951 19-387 limits assumed): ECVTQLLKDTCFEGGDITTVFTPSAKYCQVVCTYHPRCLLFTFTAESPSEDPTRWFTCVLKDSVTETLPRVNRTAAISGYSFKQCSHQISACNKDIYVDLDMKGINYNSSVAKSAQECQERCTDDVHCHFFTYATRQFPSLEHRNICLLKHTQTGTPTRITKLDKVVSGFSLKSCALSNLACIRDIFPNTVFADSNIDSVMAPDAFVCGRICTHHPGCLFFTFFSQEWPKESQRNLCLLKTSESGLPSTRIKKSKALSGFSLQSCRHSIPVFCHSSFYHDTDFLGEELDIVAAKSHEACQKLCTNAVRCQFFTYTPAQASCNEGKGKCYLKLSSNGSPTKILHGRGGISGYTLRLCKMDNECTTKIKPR
DEGR-FXIa, sequence (P03951 388-625 limits assumed): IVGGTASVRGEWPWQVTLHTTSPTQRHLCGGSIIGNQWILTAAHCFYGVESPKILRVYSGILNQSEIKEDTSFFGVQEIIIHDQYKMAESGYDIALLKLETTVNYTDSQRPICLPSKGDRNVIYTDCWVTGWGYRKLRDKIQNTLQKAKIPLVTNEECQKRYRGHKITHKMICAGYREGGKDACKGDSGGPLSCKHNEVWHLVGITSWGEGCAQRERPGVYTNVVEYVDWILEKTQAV
How it was run: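 DEGR-factor XIa (250 nM) was titrated with ligand solutions at 37 °C in 50 mM Tris-HCl pH 7.4, 0.1% PEG8000, at 25, 50, 100 or 150 mM NaCl. Dansyl fluorescence was read at 547 nm (excitation 345 nm), and a quadratic fit gave KD,obs. […] At least two experiments were run.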

factor XI (zymogen) = factor XI (zymogen) (Homo sapiens, UniProt P03951); format: binding; conditions: intrinsic tryptophan fluorescence, pH 7.4, 37 °C
factor XI (zymogen), sequence (P03951 19-625): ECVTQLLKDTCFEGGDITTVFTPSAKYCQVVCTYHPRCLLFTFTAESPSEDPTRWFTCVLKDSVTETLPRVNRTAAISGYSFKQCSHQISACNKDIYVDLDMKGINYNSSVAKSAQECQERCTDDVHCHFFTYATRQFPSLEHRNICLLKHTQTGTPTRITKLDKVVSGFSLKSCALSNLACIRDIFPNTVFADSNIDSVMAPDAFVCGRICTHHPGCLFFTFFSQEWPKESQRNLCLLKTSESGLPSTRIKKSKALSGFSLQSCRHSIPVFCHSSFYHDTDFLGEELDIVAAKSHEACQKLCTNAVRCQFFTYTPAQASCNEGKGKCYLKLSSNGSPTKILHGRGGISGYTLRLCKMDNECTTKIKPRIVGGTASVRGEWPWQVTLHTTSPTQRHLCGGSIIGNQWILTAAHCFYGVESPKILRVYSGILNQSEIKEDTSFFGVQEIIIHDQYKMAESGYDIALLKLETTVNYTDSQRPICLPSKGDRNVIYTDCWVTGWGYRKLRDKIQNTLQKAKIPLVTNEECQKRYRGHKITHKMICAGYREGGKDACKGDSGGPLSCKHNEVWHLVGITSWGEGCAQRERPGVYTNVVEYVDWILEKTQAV
How it was run: (§1)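 Human plasma factor XI or factor XIa (105 nM) was titrated at 37 °C with aliquots of 200–250 μM aqueous ligand in 50 mM Tris-HCl pH 7.4, 150 mM NaCl, 0.1% PEG8000. Intrinsic tryptophan fluorescence (λEX 280 nm) was followed. ΔF/F0 versus ligand concentration was fitted to a quadratic binding equation for KD and ΔFMAX.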

human factor XIa = human factor XIa (Homo sapiens, UniProt P03951); assay: Fluorescence-based binding affinity, intrinsic tryptophan fluorescence; conditions: pH 7.4, 37 °C
human factor XIa, sequence (P03951 19-387 limits assumed): as the sequence (P03951 19-387 limits assumed) above
human factor XIa, sequence (P03951 388-625 limits assumed): as the sequence (P03951 388-625 limits assumed) above
How it was run: as §1

DEGR-factor XIa, sequence (P03951 19-387 limits assumed): as the sequence (P03951 19-387 limits assumed) above
DEGR-factor XIa, sequence (P03951 388-625 limits assumed): as the sequence (P03951 388-625 limits assumed) above

blue-shift of emission wavelength of DEGR-FXIa (DEGR-factor XIa): ~3 nm
Z (number of ion-pairs formed) (DEGR-FXIa; pH 7.4, 37 °C): 0.64 ± 0.04
intercept of log KD,obs versus log[Na] (DEGR-FXIa; pH 7.4, 37 °C): –5.00 ± 0.04
slope of log KD,obs versus log[Na] (DEGR-FXIa; pH 7.4, 37 °C): 0.52 ± 0.03
ΔG0NI (binding energy due to nonionic forces) (DEGR-FXIa; pH 7.4, 37 °C): 7.08 kcal/mol and 7.1 ± 0.02 kcal/mol
ΔG0NI (nonionic binding energy contribution to the total) (DEGR-FXIa; pH 7.4, 37 °C): 90.5%
ΔG0I (binding energy due to ionic forces) (DEGR-FXIa; pH 7.4, I 0.15): 0.75 kcal/mol
Kd (DEGR-FXIa; read-out: KD,NI (nonionic affinity), dissociation constant at [Na+] = 1 M): 10.1 ± 0.4 µM
Kd (factor XI (zymogen)): 1.8 ± 0.4 µM
Kd (human factor XIa): 0.9 ± 0.2 µM
ΔFMAX (human factor XIa): –68 ± 2%
Substance: heparin octasaccharide [H8]
